These results are taken from ChEMBL document CHEMBL4513216, “Probing the Open Global Health Chemical Diversity Library for Multistage-Active Starting Points for Next-Generation Antimalarials” (ACS Infect Dis, 2020).

This data set in a line: Toxicity liver stage against HepG2, at 10uM. As to conditions: human, HepG2-A16-CD81EGFP cells; read-out: INHIBITION
Further details: test concentration 10 uM, cell line HepG2-A16-CD81EGFP. Format: cell-based. In a few lines: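 Uninfected HepG2-A16-CD81EGFP cells, 3 × 10^3 per well, 1536-well, plated on prespotted compound at 10 μM final, parasite-free screening media added to match infected plates; puromycin 10 μM positive, DMSO 0.5% negative; run in parallel with 48 h PbLuc assay at 37 °C, 5% CO2; viability by CellTiter-Glo luminescence, normalized to controls.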
For `CCC1=N[C@@]2(CC[C@@H]3CN(S(C)(=O)=O)C[C@@H]32)C(=O)N1CC(C)C`, the cytotoxicity at 10 µM stood at 2.58%.
Take `CC(C)c1cc(NC(=O)CN2CCC(N3CCCCC3)CC2)on1`: the cytotoxicity at 10 µM was -9.68%.
As for `O=S(=O)(c1cccc(F)c1)N1CCCCC1c1ccn[nH]1` (configuration not stated), the figure is 0.692%.
As for `COc1ccc(CNc2cnn(CC(F)F)c2)cc1`, the figure is -7.47%.
With `Cn1ccc(CS(=O)(=O)Cc2ccccc2)cc1=O`, the cytotoxicity at 10 µM is 6.02%.
As for `O=C(C1CCC1)N1CCN(Cc2ccccc2F)[C@H]2CS(=O)(=O)C[C@H]21`, the figure is 0.15%; as for `CCOc1ccc(C(=O)CCC(=O)N(C)Cc2nc(C)c[nH]2)cc1C`, -5.45%; as for `Cc1noc(C)c1CN1C[C@@H](C(=O)O)[C@H](c2ccccc2)C1`, -9.04%.
As for `COc1ccc(CNC(=O)N(C)CC(C)(C)O)cc1OC`, the figure is 6.89%; as for `CCCN1C[C@@H]2CC[C@H]1CN(Cc1ccc(-n3cccn3)cc1)C2`, 5.05%; as for `O=C(NCC1CCC1)c1ccc(-n2ccnc2)nn1`, 2.18%.
As for `Cc1cccc(NCc2nn(C)c(=O)[nH]2)c1`, the figure is 2.6%.
On to `COc1ccc(CN[C@@H]2CO[C@H](CNC(=O)N3CCOCC3)[C@H]2O)cc1`, for which the cytotoxicity at 10 µM is -1.57%.
As for `CN1CCCN(S(=O)(=O)c2cccc(C(=O)N3CCCCCC3)c2)CC1`, the figure is -5.9%; as for `Cc1nc(CN2CCCN(C(=O)COCC3CC3)CC2)cs1`, -11%.
Regarding `Cc1nc(N)nc(C)c1CC(=O)N1CCC2(CC1)OCCCC2O` (configuration not stated), the cytotoxicity at 10 µM is -1.8%.
As for `O=C(CCn1cccn1)NCCOc1ncc(Cl)cc1Cl`, the figure is -3.82%.
As for `COCCN1CCCC1Cn1nc(C)cc1C` (configuration not stated), the figure is 1.31%; as for `Cc1cnn(CC2CCCN2C(=O)c2n[nH]c3ccccc23)c1` (configuration not stated), -9.93%; as for `CN(CCc1ccccn1)[C@@H]1CCN(c2cccc(C#N)n2)C[C@H]1O`, -13.9%.
In the case of `CSCCCNC(=O)C(c1cccc(F)c1)N(C)C` (configuration not stated), the cytotoxicity at 10 µM is 0.28%.
As for `Cc1cn(CC(=O)NC2CCN(C(C)C)CC2)c2ccccc12`, the figure is 0.0531%; as for `O=C([C@@H]1CC[C@@H]2[C@@H](CCN2CCOCc2ccccc2)O1)N1CCCC1`, -110%; as for `COCCCN1CCCC(c2nccn2CC2CCC2)C1` (configuration not stated), -3.94%.
As for `Cc1ccsc1C(O)CNS(=O)(=O)Cc1ccc(F)cc1` (configuration not stated), the figure is -4.38%; as for `COc1ccc(/C=C/CN2C[C@@H]3CC[C@H]2CN(S(=O)(=O)N(C)C)C3)cc1`, -2.72%; as for `CCC(CC)n1nc(C)cc1NC(=O)C1CCOC1` (configuration not stated), -5.15%.
As for `O=C1CCSCC(C(=O)N2CCOCC2)N1` (configuration not stated), the figure is -11.3%; as for `CNc1oc(-c2ccc(OC)c(S(=O)(=O)N(C)C)c2)nc1C#N`, 1.71%.
In the case of `Cc1cc(N(C)C)nc(C2CCCN2)n1` (configuration not stated), the cytotoxicity at 10 µM was -11.1%.
As for `CCOCC(=O)N1CC[C@H]2OCC[C@@]2(COc2ncccc2F)C1`, the figure is -152%; as for `COc1ccc(N2CCC(N(C)C(=O)C(C)SC)CC2)cc1` (configuration not stated), 1.69%; as for `CCn1ncc(CN2CCC(O)(Cn3ccc4ncccc43)CC2)c1C`, -0.692%.
As for `CN(CCOc1ccccc1F)S(=O)(=O)CC1CCOCC1`, the figure is 6.47%.
As for `CCc1nc(C)c(C(=O)NCC2COc3cc(OC)ccc3C2)o1` (configuration not stated), the figure is 54.6%.
`Cn1c(CNCC2CCCN2c2cccnn2)nc2ccccc21` (configuration not stated): the cytotoxicity at 10 µM was -18.2%.
Turning to `CC(C)CC(C)NCc1cccnc1N1CCOCC1` (configuration not stated), the cytotoxicity at 10 µM was -4.22%.
As to `O=c1cc(-c2ccccc2)nc2n1CCCCC2`, the cytotoxicity at 10 µM came to 1.36%.
As for `Cn1ccnc1CN(CCO)C(=O)c1cnc2ccccc2c1`, the figure is 1.39%.
For `O=C(C1CC(F)(F)C1)N1C[C@@H]2CN(Cc3ccoc3)CCO[C@@H]2C1`, the cytotoxicity at 10 µM is 7.81%.
As for `Cn1ccnc1C(=O)N[C@@H]1CN(Cc2ccoc2)[C@@H]2CCCO[C@@H]21`, the figure is -99.9%; as for `COc1cnc(N2CCCN(c3ccc(F)cc3)CC2)nc1`, -10.6%; as for `Cc1nc(CNC(=O)Nc2cc(C(F)(F)F)c[nH]c2=O)cs1`, 0.868%.
As for `c1cc(C2CCCN2CC2CCCCC2)n[nH]1` (configuration not stated), the figure is -1.83%; as for `Cn1nc2c(cc1=O)CN(Cc1coc(-c3cccs3)n1)CC2`, -11.1%; as for `Cc1cccc(C)c1OCC(=O)Nc1cccn(C)c1=O`, 4.08%.
As for `O=C(C1CCCCC1)N1CCN(Cc2nc(-c3ccco3)no2)CC1`, the cytotoxicity at 10 µM was -1.01%.
As for `CC(C(=O)Nc1ccccn1)n1ccc(C(F)(F)F)n1` (configuration not stated), the figure is 2.74%; as for `COC(=O)c1sc2cccc(F)c2c1CNC(=O)C1CCCO1` (configuration not stated), -13.5%.
As for `COc1ccc(OC)c(NC(=O)c2nc3ccccc3n(C)c2=O)c1`, the figure is -4.71%.
As for `CC(C)(CO)CCCNC(=O)N1CCc2c(F)ccc(F)c2C1`, the figure is -2.18%; as for `CNC(=O)CN1CCOCC12CCN(CCc1ccccc1)CC2`, -76.8%.
For the molecule `CC1CN(Cc2ccccc2)CCCN1CCCS(C)(=O)=O` (configuration not stated), the cytotoxicity at 10 µM worked out at 5.27%.
As for `CCC(C)(CNC(=O)c1ccon1)NC(=O)c1ccon1` (configuration not stated), the figure is -0.903%; as for `CO[C@@H]1CC[C@H]2[C@H]1OCCN2CC1CCOCC1`, -20.3%.
As for `CCN1C(=O)CCCC12CCCN(C(=O)c1cnccn1)C2` (configuration not stated), the cytotoxicity at 10 µM stood at 2.63%.
As for `COCCS(=O)(=O)Nc1ccc(-n2nccc2C(F)(F)F)cc1`, the figure is 1.26%; as for `CC(C)Cc1noc(CN2CCN(C(=O)c3ccco3)CC2)n1`, -5.39%; as for `CCC1CN(c2cnn(C)c(=O)c2Cl)CCO1` (configuration not stated), -1.26%.
Regarding `COc1ccc(OCCNC(=O)N2CCS(=O)(=O)CC2)cc1`, the cytotoxicity at 10 µM is -6.95%.
As for `O=C(CN1CCCc2sccc2C1=O)NC1CCc2nccn2C1` (configuration not stated), the figure is 16.1%; as for `CCn1cc(CN2CCN(C(=O)c3cc(C)c(C)s3)CC2)c(C)n1`, 2.07%; as for `CCCNC(=O)NCc1cccnc1OC`, 4.6%.
As for `CN(C)C(=O)CN1C(=O)CCC12CCN(Cc1ccsc1)CC2`, the figure is -3.13%; as for `Cc1noc(-c2ccc(N3CCCC(C(N)=O)C3)nc2)n1` (configuration not stated), 9.36%.
As for `Cc1cccnc1NC(=O)NCc1cccnc1OC(C)C`, the figure is -8.75%; as for `CCC(=O)NCC(=O)NC(C)c1sc(-c2ccccc2F)nc1C` (configuration not stated), 9.65%.
Take `CNC(=O)CN1CCOCC2(CCCN(Cc3ccsc3)C2)C1` (configuration not stated): the cytotoxicity at 10 µM amounted to 2.61%.
As for `COc1nn(C)cc1C(=O)N1CCC(c2nnc(C3CC3)o2)CC1`, the figure is 5.14%; as for `CCN(CC)c1ccc2ccc(C(=O)NC3CC3)cn12`, -2.6%.
As for `CC(NC(=O)NC1CCN(Cc2ccccc2)CC1)c1nncn1C` (configuration not stated), the figure is -12.5%; as for `CN1CCC(c2cccc(Cc3ccccc3)n2)CC1`, -9.24%.
